From PMC11568772 (Drug Design, Development and Therapy, 2024) come the findings set out here.

Assay [1] relates to colorectal (HCT116) carcinoma cell line. Nature of the assay: MTT cytotoxicity, HCT-116. In kind it is cell-based. Conditions: Homo sapiens, HCT-116, 24 h, read-out: IC50 HCT-116.
The subject of assay [2] is hepatocellular (HePG2) carcinoma cell line. The assay can be described thus: MTT cytotoxicity, HePG-2. In kind it is cell-based. The conditions noted are these: Homo sapiens, HepG2, 24 h, read-out: IC50 HePG-2.
Assay [3] relates to human cervical (Hela) carcinoma cell line. The assay can be described thus: MTT cytotoxicity, Hela. Conditions: 24 h, read-out: IC50 Hela. In kind it is cell-based. An outline of the steps:
(§1)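 Cells were grown in medium with 10% FBS, penicillin/streptomycin, 37°C, 5% CO2, then seeded at 1.0×10^4 cells/well and held 48 h. Test compound was added at 1.56, 3.125, 6.25, 12.5, 25, 50 and 100, for 24 h. MTT (5 mg/mL stock) was added for 4 h, formazan dissolved in DMSO and A570 read. Viability was taken relative to untreated wells. IC50 came from a Boltzmann sigmoidal fit, in triplicate, mean ± SD.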

Assay [4] concerns breast cancer (MCF-7) cell line. Nature of the assay: MTT cytotoxicity, MCF-7. Conditions: Homo sapiens, MCF7, 24 h, read-out: IC50 MCF-7. In kind it is cell-based. In short, it runs like this: as §1
Assay [5] relates to WI-38 normal fibroblast cells. Nature of the assay: MTT cytotoxicity towards normal human cells WI-38. In kind it is cell-based. The conditions noted are these: WI-38, 24 h, read-out: IC50 WI-38.
For assay [6], the system named is HCT-116, HePG-2, HeLa and MCF-7 cells. Nature of the assay: MTT cytotoxicity summarised over the 4 cancer cell lines. The conditions noted are these: Homo sapiens, read-out: IC50 range of one compound over the cancer cell lines. In kind it is cell-based. In short, it runs like this: as §1
For the next assay, the target named is VEGFR-2 enzyme (Homo sapiens, UniProt P35968). The assay can be described thus: VEGFR-2 kinase inhibitory assay. In kind it is biochemical. The conditions noted are these: for inhibition at 0.01 µM: read-out: % Inhibition 0.01 μM, VEGFR-2 enzyme, 0.01 μM; for inhibition at 0.1 µM: read-out: % Inhibition 0.1 μM, VEGFR-2 enzyme, 0.1 μM; for inhibition at 10 µM: read-out: % Inhibition 10 μM, VEGFR-2 enzyme, 10 μM.

Where only a bound is given, the exact number is not on record here.

VEGFR-2 enzyme, sequence (P35968 20-1356): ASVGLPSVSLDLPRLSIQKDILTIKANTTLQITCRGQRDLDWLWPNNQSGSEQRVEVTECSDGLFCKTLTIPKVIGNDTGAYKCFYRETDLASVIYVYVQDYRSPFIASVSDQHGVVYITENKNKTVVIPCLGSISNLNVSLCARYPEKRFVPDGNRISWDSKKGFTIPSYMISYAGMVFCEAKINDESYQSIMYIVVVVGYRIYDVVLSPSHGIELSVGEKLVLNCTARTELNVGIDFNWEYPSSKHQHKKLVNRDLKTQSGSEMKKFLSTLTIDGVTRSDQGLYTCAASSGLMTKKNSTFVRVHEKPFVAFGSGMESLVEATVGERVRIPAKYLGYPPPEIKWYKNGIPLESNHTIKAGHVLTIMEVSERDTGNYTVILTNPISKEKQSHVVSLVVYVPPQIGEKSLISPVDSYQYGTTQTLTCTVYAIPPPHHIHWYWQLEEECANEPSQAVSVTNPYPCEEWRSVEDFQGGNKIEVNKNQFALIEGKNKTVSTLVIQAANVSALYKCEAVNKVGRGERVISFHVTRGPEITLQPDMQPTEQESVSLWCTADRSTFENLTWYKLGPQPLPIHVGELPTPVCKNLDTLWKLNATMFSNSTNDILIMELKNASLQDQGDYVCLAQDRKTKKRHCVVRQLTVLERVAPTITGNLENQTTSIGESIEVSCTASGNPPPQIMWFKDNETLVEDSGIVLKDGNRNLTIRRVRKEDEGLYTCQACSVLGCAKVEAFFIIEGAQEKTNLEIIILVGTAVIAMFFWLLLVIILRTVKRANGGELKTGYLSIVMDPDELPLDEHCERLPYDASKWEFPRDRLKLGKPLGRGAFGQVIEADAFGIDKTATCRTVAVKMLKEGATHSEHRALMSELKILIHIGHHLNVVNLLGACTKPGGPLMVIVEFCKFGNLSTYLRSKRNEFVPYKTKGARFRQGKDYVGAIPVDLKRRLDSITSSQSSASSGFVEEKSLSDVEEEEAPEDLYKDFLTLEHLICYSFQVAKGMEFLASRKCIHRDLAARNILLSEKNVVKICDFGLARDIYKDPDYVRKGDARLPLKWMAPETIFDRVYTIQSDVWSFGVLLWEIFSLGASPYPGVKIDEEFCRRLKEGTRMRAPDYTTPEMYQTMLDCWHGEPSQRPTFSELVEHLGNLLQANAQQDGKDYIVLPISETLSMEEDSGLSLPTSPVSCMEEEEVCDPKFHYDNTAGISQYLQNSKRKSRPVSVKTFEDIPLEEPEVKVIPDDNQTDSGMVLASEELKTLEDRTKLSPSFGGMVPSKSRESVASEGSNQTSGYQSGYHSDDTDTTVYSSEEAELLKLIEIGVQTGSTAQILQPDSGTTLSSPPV

For orientation: IC50 means the concentration that inhibits the measured activity by half. In the case of `COc1ccc(NC(=O)NCCSc2nc3ccccc3c(=O)n2-c2ccccc2)cc1` [Compound 5a, 1-(4-Methoxyphenyl)-3-(2-((4-Oxo-3-Phenyl-3,4-Dihydroquinazolin-2-Yl)thio)ethyl)urea], the IC50 in assay [1] is 62.7 ± 3.6 µM; in assay [2], 81.3 ± 4.3 µM; in assay [3], 83.4 ± 4.4 µM; in assay [4] it was 79.5 ± 3.9 µM; in assay [5] it was 29.4 ± 2.1 µM; in assay [6] it was 62.7 to 83.4 µM.

Consider `O=C(NCCSc1nc2ccccc2c(=O)n1-c1ccccc1)Nc1ccc(Cl)cc1` [Compound 5b, 1-(4-Chlorophenyl)-3-(2-((4-Oxo-3-Phenyl-3,4-Dihydroquinazolin-2-Yl)thio)ethyl)urea], for which the IC50 in assay [1] was 77.3 ± 4.2 µM; in assay [2], 88.5 ± 4.8 µM; in assay [3], greater than 100 µM; in assay [4] it was 92.2 ± 4.7 µM; in assay [5] it was 64.3 ± 3.7 µM; in assay [6] it was 77.3 to 100 µM.

In the case of `O=C(NCCSc1nc2ccccc2c(=O)n1-c1ccccc1)Nc1ccc(Br)cc1` [Compound 5c, 1-(4-Bromophenyl)-3-(2-((4-Oxo-3-Phenyl-3,4-Dihydroquinazolin-2-Yl)thio)ethyl)urea], the half-inhibitory concentration (IC50) was 48.2 ± 3 µM in assay [1]; 57.8 ± 3.6 µM in assay [2]; 67.7 ± 3.9 µM in assay [3]; 55.1 ± 3.2 µM in assay [4]; greater than 100 µM in assay [5]; 48.2 to 67.7 µM in assay [6].

Usually inhibition stands for how much of the control response was suppressed. Regarding `O=C(NCCSc1nc2ccccc2c(=O)n1-c1ccccc1)Nc1ccc(C(F)(F)F)cc1` [Compound 5d, 1-(2-((4-Oxo-3-Phenyl-3,4-Dihydroquinazolin-2-Yl)thio)ethyl)-3-(4-(Trifluoromethyl)phenyl)urea], the half-inhibitory concentration (IC50) came to 6.09 ± 2.2 µM in assay [1]; 2.39 ± 0.1 µM in assay [2]; 8.94 ± 0.7 µM in assay [3]; 4.81 ± 0.2 µM in assay [4]; 36.3 ± 2.4 µM in assay [5]; 0.274 µM at VEGFR-2 enzyme. In addition, in assay [6], the 50% inhibitory concentration (IC50) is 2.39 to 8.94 µM. In addition, the inhibition at 0.01 µM at VEGFR-2 enzyme amounted to 25.5%. Moreover, the inhibition at 0.1 µM on VEGFR-2 enzyme was 38.9%. Also, the inhibition at 1 µM on VEGFR-2 enzyme (read-out: % Inhibition 1 μM, VEGFR-2 enzyme, 1 μM) amounted to 60.4%. The inhibition at 10 µM at VEGFR-2 enzyme came out at 83.5%. Besides, on VEGFR-2 enzyme (read-out: % Inhibition 100 μM, VEGFR-2 enzyme, 100 μM), the inhibition at 100 µM worked out at 91%.

Take `O=C(NCCSc1nc2ccccc2c(=O)n1-c1ccccc1)NCc1ccccc1` [Compound 5e, 1-Benzyl-3-(2-((4-Oxo-3-Phenyl-3,4-Dihydroquinazolin-2-Yl)thio)ethyl)urea]: the IC50 is 54.9 ± 3.3 µM in assay [1]; 65.7 ± 3.8 µM in assay [2]; 75.3 ± 4.2 µM in assay [3]; 72.8 ± 3.6 µM in assay [4]; greater than 100 µM in assay [5].

`COc1ccc(CNC(=O)NCCSc2nc3ccccc3c(=O)n2-c2ccccc2)cc1` [Compound 5f, 1-(4-Methoxybenzyl)-3-(2-((4-Oxo-3-Phenyl-3,4-Dihydroquinazolin-2-Yl)thio)ethyl)urea]: the half-inhibitory concentration (IC50) in assay [1] is 14.8 ± 1.3 µM; in assay [2], 34.2 ± 2.4 µM; in assay [3], 31.5 ± 2.3 µM; in assay [4], 18.7 ± 1.5 µM; in assay [5] it was 91.4 ± 5.1 µM; in assay [6], 14.8 to 34.2 µM.

As to `O=C(NCCSc1nc2ccccc2c(=O)n1-c1ccccc1)NCc1ccc(Cl)cc1` [Compound 5g, 1-(4-Chlorobenzyl)-3-(2-((4-Oxo-3-Phenyl-3,4-Dihydroquinazolin-2-Yl)thio)ethyl)urea], the IC50 is 35.3 ± 2.6 µM in assay [1]; 47.2 ± 3.1 µM in assay [2]; 53.7 ± 3.1 µM in assay [3]; 39.6 ± 2.6 µM in assay [4]; 86 ± 4.8 µM in assay [5]; 35.3 to 53.7 µM in assay [6].

Turning to `O=C(NCCSc1nc2ccccc2c(=O)n1-c1ccccc1)NCCc1ccccc1` [Compound 5h, 1-(2-((4-Oxo-3-Phenyl-3,4-Dihydroquinazolin-2-Yl)thio)ethyl)-3-Phenethylurea], the IC50 in assay [1] stood at 5.89 ± 0.3 µM; in assay [2] it was 6.74 ± 0.5 µM; in assay [3], 11.6 ± 0.9 µM; in assay [4], 13.9 ± 1.1 µM; in assay [5] it was 41.1 ± 2.6 µM; against VEGFR-2 enzyme, 0.215 µM. For the same compound, at VEGFR-2 enzyme (VEGFR-2 enzyme, 1 μM), the “% Inhibition 1 μM” value amounted to 65.78%. Besides, the “% Inhibition 100 μM” value at VEGFR-2 enzyme (VEGFR-2 enzyme, 100 μM) is 93.07%. Moreover, at VEGFR-2 enzyme, the inhibition at 0.01 µM was 25.3%. The inhibition at 0.1 µM at VEGFR-2 enzyme amounted to 40.1%. Further, the inhibition at 10 µM at VEGFR-2 enzyme came out at 86.1%.

As for `O=C(NCCSc1nc2ccccc2c(=O)n1-c1ccccc1)NCCc1ccc(Cl)cc1` [Compound 5i, 1-(4-Chlorophenethyl)-3-(2-((4-Oxo-3-Phenyl-3,4-Dihydroquinazolin-2-Yl)thio)ethyl)urea], the half-inhibitory concentration (IC50) in assay [1] is 39.1 ± 2.7 µM; in assay [2], 49.8 ± 3.2 µM; in assay [3], 58.3 ± 3.3 µM; in assay [4] it was 43.1 ± 2.8 µM; in assay [5], greater than 100 µM; in assay [6], 39.1 to 58.3 µM.

As to `COc1ccc(NC(=O)NCCSc2nc3cc(Cl)ccc3c(=O)n2-c2ccccc2)cc1` [Compound 5j, 1-(2-((7-Chloro-4-Oxo-3-Phenyl-3,4-Dihydroquinazolin-2-Yl)thio)ethyl)-3-(4-Methoxyphenyl)urea], the half-maximal inhibitory concentration (IC50) in assay [1] is 9.51 ± 0.9 µM; in assay [2], 12.3 ± 1 µM; in assay [3], 19.1 ± 1.4 µM; in assay [4], 16 ± 1.3 µM; in assay [5], 38.5 ± 2.5 µM; in assay [6], 9.51 to 16 µM.

In the case of `O=C(NCCSc1nc2cc(Cl)ccc2c(=O)n1-c1ccccc1)Nc1ccc(Cl)cc1` [Compound 5k, 1-(2-((7-Chloro-4-Oxo-3-Phenyl-3,4-Dihydroquinazolin-2-Yl)thio)ethyl)-3-(4-Chlorophenyl)urea], the half-maximal inhibitory concentration (IC50) was 23.4 ± 2.1 µM in assay [1]; 40.9 ± 2.6 µM in assay [2]; 38 ± 2.5 µM in assay [3]; 32.9 ± 2.3 µM in assay [4]; greater than 100 µM in assay [5]; 23.4 to 40.9 µM in assay [6].

Turning to `O=C(NCCSc1nc2cc(Cl)ccc2c(=O)n1-c1ccccc1)Nc1ccc(Br)cc1` [Compound 5l, 1-(4-Bromophenyl)-3-(2-((7-Chloro-4-Oxo-3-Phenyl-3,4-Dihydroquinazolin-2-Yl)thio)ethyl)urea], the IC50 in assay [1] was 28.6 ± 2.3 µM; in assay [2], 44.7 ± 2.9 µM; in assay [3], 49.4 ± 2.9 µM; in assay [4], 37.2 ± 2.5 µM; in assay [5], greater than 100 µM; in assay [6], 28.6 to 49.4 µM.

In the case of `O=C(NCCSc1nc2cc(Cl)ccc2c(=O)n1-c1ccccc1)Nc1ccc(C(F)(F)F)cc1` [Compound 5m, 1-(2-((7-Chloro-4-Oxo-3-Phenyl-3,4-Dihydroquinazolin-2-Yl)thio)ethyl)-3-(4-(Trifluoromethyl)phenyl)urea], the half-maximal inhibitory concentration (IC50) in assay [1] is 18.1 ± 1.5 µM; in assay [2] it was 30.7 ± 2.2 µM; in assay [3] it was 27.9 ± 2.1 µM; in assay [4], 21.4 ± 1.8 µM; in assay [5] it was 76.3 ± 4.3 µM; in assay [6], 18.1 to 30.7 µM.

With `O=C(NCCSc1nc2cc(Cl)ccc2c(=O)n1-c1ccccc1)NCc1ccccc1` [Compound 5n, 1-Benzyl-3-(2-((7-Chloro-4-Oxo-3-Phenyl-3,4-Dihydroquinazolin-2-Yl)thio)ethyl)urea], the IC50 in assay [1] amounted to 44.2 ± 2.8 µM; in assay [2], 52.4 ± 3.4 µM; in assay [3], 61.5 ± 3.7 µM; in assay [4], 48.7 ± 3 µM; in assay [5] it was 73.6 ± 3.9 µM.

As for `COc1ccc(CNC(=O)NCCSc2nc3cc(Cl)ccc3c(=O)n2-c2ccccc2)cc1` [Compound 5o, 1-(2-((7-Chloro-4-Oxo-3-Phenyl-3,4-Dihydroquinazolin-2-Yl)thio)ethyl)-3-(4-Methoxybenzyl)urea], the concentration for half-maximal inhibition (IC50) in assay [1] was 69.3 ± 3.9 µM; in assay [2], 84.3 ± 4.6 µM; in assay [3] it was 90.2 ± 4.8 µM; in assay [4], 86.5 ± 4.2 µM; in assay [5], 35.9 ± 2.3 µM; in assay [6], 69.3 to 90.2 µM.

As for `O=C(NCCSc1nc2cc(Cl)ccc2c(=O)n1-c1ccccc1)NCCc1ccccc1` [Compound 5q, 1-(2-((7-Chloro-4-Oxo-3-Phenyl-3,4-Dihydroquinazolin-2-Yl)thio)ethyl)-3-Phenethylurea], the half-maximal inhibitory concentration (IC50) in assay [1] was determined as 32.5 ± 2.5 µM; in assay [2], 41.6 ± 2.8 µM; in assay [3] it was 45.2 ± 2.7 µM; in assay [4], 24.6 ± 2 µM; in assay [5], 53 ± 3.1 µM.

As to `O=C(NCCSc1nc2cc(Cl)ccc2c(=O)n1-c1ccccc1)NCCc1ccc(Cl)cc1` [Compound 5r, 1-(2-((7-Chloro-4-Oxo-3-Phenyl-3,4-Dihydroquinazolin-2-Yl)thio)ethyl)-3-(4-Chlorophenethyl)urea], the IC50 in assay [1] is 13.2 ± 1.1 µM; in assay [2], 17.7 ± 1.4 µM; in assay [3], 22.4 ± 1.7 µM; in assay [4], 10.7 ± 0.9 µM; in assay [5], 74.2 ± 4.1 µM; in assay [6], 10.7 to 22.4 µM.
